What is called Ki is a measure of affinity in units of concentration, obtained from inhibition or displacement.

Consider 5 compounds from ChEMBL document CHEMBL1145100, “Structure-activity relationship of imidazo[1,2-a]pyridines as ligands for detecting beta-amyloid plaques in the brain” (J Med Chem, 2003).

Some results are limits rather than exact numbers.

This test addresses Amyloid-beta precursor protein (Homo sapiens, UniProt P05067). The experiment in a line: Inhibition constant against [125I]-7 (TZDM) binding to Amyloid beta 1-40 aggregates. The method in brief: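 Abeta40 peptide aggregated at 0.5 mg/mL in pH 7.4 buffer (10 mM sodium phosphate, 1 mM EDTA), 37 °C for 36-42 h with shaking. Competition in 1 mL of 40% EtOH: fibrils 10-50 nM final, radiotracer 0.05 nM, inhibitors 10^-5 to 10^-10 M. Nonspecific binding with 2 µM thioflavin-T. Incubated 3 h at room temperature, then GF/B filtration with 10% ethanol washes and gamma counting. Ki from nonlinear regression.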

Amyloid-beta precursor protein, sequence (P05067 whole entry): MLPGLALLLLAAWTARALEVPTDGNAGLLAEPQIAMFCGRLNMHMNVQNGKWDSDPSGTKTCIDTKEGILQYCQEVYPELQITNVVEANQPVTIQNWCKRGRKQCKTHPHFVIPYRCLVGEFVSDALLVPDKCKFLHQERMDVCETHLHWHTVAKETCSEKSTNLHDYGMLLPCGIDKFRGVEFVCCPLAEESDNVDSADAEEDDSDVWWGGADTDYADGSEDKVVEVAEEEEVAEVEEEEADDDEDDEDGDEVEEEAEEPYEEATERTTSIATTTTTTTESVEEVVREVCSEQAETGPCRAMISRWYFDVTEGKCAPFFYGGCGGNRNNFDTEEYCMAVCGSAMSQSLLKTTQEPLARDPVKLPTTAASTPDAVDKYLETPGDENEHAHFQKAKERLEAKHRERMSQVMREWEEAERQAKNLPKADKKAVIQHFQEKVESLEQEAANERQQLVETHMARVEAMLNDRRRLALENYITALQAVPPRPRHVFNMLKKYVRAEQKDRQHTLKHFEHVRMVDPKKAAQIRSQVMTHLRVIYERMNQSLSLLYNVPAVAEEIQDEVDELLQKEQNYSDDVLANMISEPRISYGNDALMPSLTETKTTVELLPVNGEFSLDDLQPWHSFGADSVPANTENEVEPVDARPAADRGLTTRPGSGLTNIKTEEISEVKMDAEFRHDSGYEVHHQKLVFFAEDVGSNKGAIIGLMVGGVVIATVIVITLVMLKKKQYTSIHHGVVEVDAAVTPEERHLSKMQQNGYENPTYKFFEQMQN

Compound `CNc1ccc(-c2cn3cc(C)ccc3n2)cc1` registered an inhibition constant (Ki) above 2000 nM.
The compound `Cc1ccc2nc(-c3ccc(N(C)C)cc3)cn2c1` came in with an inhibitory constant (Ki) of 242 nM.
`Cc1ccc2nc(-c3ccc(Br)cc3)cn2c1` had a Ki of 638 nM.
Compound `CN(C)c1ccc(-c2cn3cc(Br)ccc3n2)cc1` registered a Ki of 10.3 nM.
Next, `CNc1ccc(-c2cn3ccccc3n2)cc1`: above 1000 nM.
